# Measured values from different studies.
# Lines come from different studies, so protocols differ.
SMILES,technique,matrix,pH,pKa
CC(C)(C)CCN1CC2C(CNC(=O)c3cc(Cl)cc(Cl)c3)C2C1 (stereo not shown),,,,8.1
COc1ccccc1Oc1c(NS(=O)(=O)c2ccc(C(C)(C)C)cc2)nc(-c2ncccn2)nc1OCCO,,,,5.11
Cc1cc(Cl)cc(S(C)(=O)=O)c1NC(=O)c1cc(Br)nn1-c1ncccc1Cl,potentiometric,,,8.95
Cc1cnc(N2CC3(CCOCC3)C2)c(C(=O)Nc2ccc(C(=O)N3CCc4cc(C(=O)Nc5c(C)cccc5F)sc4-c4ccccc43)cc2)c1,,,,4.8
O=C1c2c(O)cc(O)cc2O[C@H](c2cc(O)c(O)c(O)c2)[C@H]1O,absorbance,aqueous buffer,pH 3.1,7.9
CC#Cc1cncc(-c2ccc3c(c2)[C@@]2(N=C(C)C(N)=N2)[C@]2(CC[C@H](OC)CC2)C3)c1,,,,6.4
C=CC(=O)N(C)CCOc1c(N)ncnc1-c1cc(F)cc(NC(=O)c2ccc(C3CC3)cc2F)c1C,,,,4.1
CC(C)CC(=O)N1CCC[C@H](COc2cccc3c2C(N)=NS(=O)(=O)N3)C1,,,,6.31
COc1ccc(S(=O)(=O)N/N=C/c2cccc(C(=O)O)c2)cc1OC,,aqueous buffer,,6.69
COc1cccc(C=CCC(=O)O)c1OC,,,,~4.2
CS(=O)(=O)N1CCN(Cc2cc3nc(-c4cccc5[nH]ncc45)nc(N4CCOCC4)c3s2)CC1,,,,4.24
COC(=O)c1ccc(/C=N/NS(=O)(=O)c2ccc(OC)c(OC)c2)cc1,,aqueous buffer,,6.86
CCn1c(C(=O)N(C2CC2)C2CC2)cc2c3c(ncn3C)c(Nc3cc(C)n(C)n3)nc21,,,,4
